In ChEMBL document CHEMBL3046221, “Asymmetric chloronicotinyl insecticide, 1-[1-(6-chloro-3-pyridyl)ethyl]-2-nitroiminoimidazolidine: preparation, resolution and biological activities toward insects and their nerve preparations” (Biosci Biotechnol Biochem, 2003):

Legend:
[1] = biological target: T1, Nicotinic acetylcholine receptor alpha 5 subunit (Musca domestica, UniProt A9XFY4); assay: Displacement of [3HIMI from nicotinic acetylcholine receptor in Musca domestica (house fly) head membranes incubated for 60 min by liquid scintillation counting method; parameters: species or system Membrane
T1 sequence (A9XFY4 whole entry): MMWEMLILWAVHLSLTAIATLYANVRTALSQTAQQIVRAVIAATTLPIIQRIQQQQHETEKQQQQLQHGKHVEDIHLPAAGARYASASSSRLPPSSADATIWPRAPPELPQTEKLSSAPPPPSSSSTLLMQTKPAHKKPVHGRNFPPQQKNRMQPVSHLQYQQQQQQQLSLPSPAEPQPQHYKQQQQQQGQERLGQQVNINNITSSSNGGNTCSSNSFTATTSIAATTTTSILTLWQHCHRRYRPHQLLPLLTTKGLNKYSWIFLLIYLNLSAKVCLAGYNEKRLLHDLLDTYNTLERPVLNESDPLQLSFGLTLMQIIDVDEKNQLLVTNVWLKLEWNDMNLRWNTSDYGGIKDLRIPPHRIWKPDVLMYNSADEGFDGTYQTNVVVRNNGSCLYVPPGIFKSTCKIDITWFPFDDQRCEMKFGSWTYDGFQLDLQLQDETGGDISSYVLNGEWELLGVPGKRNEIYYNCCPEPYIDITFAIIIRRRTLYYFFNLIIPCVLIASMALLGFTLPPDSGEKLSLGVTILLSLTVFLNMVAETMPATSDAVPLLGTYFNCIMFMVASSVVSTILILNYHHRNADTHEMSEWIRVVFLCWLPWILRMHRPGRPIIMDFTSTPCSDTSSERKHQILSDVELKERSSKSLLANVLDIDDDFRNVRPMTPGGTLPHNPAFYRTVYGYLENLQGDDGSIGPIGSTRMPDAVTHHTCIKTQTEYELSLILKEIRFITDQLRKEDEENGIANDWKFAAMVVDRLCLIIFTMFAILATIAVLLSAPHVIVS
Method in brief: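 Housefly heads homogenized in pH 7.4 phosphate/sucrose/EDTA buffer; 700 g and 125,000 g spins; pellet resuspended in pH 7.4 phosphate, 50 mM NaCl, 0.1% Triton X-100. Membranes (3 mg/ml protein) preincubated with compound in DMSO 3-5 min at 24°C, then [3H]imidacloprid 10 nM final, 60 min at 24°C. GF/B filtration; IC50 for inhibition of specific binding.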

Periplaneta americana = assay: Neuroblocking potency against Periplaneta americana (American cockroach) abdominal central nerve cord assessed as compound concentration at which the frequency first reduced below 10 counts/30 secs […] by electrophysiologt method; format: functional
Musca domestica [2] = assay: Insecticidal activity against female Musca domestica (house fly) administered through injection into dorsal side of thorax pre-treated with 0.2% w/v NIA and 0.2% w/v PB before compound injection measured 1 hr post dose; format: functional
Method in brief: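 Female houseflies anesthetized with CO2 were given 1 µl methanol with NIA 0.2% and PB 0.2% (w/v) topically on the abdomen. After 1 h at 25°C, 0.22 µl of compound in 50% aqueous ethanol at various concentrations was injected. Dead or paralyzed flies were counted 1 h later at 25°C, and ED50 (mol/insect) was derived by probit analysis.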

Musca domestica [3] = assay: Insecticidal activity against female Musca domestica (house fly) administered through injection into dorsal side of thorax measured 1 hr post dose; format: functional

SMILES	IC50 [1] [nM]	Activity (Periplaneta americana) [µM]	ED50 (Musca domestica [2]) [fmol]	ED50 (Musca domestica [3]) [fmol]
CC(c1ccc(Cl)nc1)N1CCN/C1=N\[N+](=O)[O-] (racemic) [(R,S)-METHYL-IMIDACLOPRID]	210	15	1.7	26
Clc1ccc([C@@H]2C[C@H]3CC[C@@H]2N3)cn1 [(+)-EPIBATIDINE]	2790			
Clc1ccc([C@H]2C[C@@H]3CC[C@H]2N3)cn1 [(-)-EPIBATIDINE]	1340			
C[C@H](c1ccc(Cl)nc1)N1CCN/C1=N\[N+](=O)[O-] [(R)-METHYL-IMIDACLOPRID]	950	73	2.3	55
C[C@@H](c1ccc(Cl)nc1)N1CCN/C1=N\[N+](=O)[O-] [(S)-METHYL-IMIDACLOPRID]	190	5.9	1.1	45
O=[N+]([O-])/N=C1\NCCN1Cc1ccc(Cl)nc1 [IMIDACLOPRID]		2.3	0.26	2.2
CN1CCC[C@H]1c1cccnc1 [NICOTINE]	11900			
CN1CCC[C@@H]1c1cccnc1 [R-NICOTINE]	422000			
